Only some compounds are listed: those with a hit (about 1.5% of all), similar ones and a draw of the others.
HTRA1 inhibitor = HTRA1 serine protease inhibitors, primary screen, biochemical, fluorescence polarization, HTS; Q92743; recombinant HTRA1, FP-rhodamine activity-based probe; inhibition, % at 5.96 µM; actives 0.5% (n = 340,000); AID 504803, 2011; in the data active means inhibition above about 36%;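 further: 0% = enzyme with DMSO and 100% = wells lacking enzyme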
Target sequence (Q92743 whole entry, looked up): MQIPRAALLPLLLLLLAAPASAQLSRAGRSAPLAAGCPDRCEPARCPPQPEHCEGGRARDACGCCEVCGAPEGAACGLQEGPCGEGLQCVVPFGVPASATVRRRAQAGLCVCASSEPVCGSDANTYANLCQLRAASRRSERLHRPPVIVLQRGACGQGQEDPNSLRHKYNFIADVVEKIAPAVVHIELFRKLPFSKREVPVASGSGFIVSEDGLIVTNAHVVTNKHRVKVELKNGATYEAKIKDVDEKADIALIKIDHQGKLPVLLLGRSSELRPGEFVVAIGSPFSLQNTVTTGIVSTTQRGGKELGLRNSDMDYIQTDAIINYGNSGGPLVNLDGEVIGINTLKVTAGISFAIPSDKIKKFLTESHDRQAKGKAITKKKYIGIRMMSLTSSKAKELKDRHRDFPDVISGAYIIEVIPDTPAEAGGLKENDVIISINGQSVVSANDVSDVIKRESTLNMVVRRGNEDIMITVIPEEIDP
SIAE inh = human SIAE inhibitors, primary screen, biochemical, fluorescence polarization, FP-Rh probe, 1536-well HTS; inhibition, % at 9.66 µM; actives 0.69% (n = 370,000); AID 1053197, 2014; SIAE FP-Rh probe binding;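 active means inhibition above a cutoff: mean of compounds within the control limits plus 3 SD of those, cut at about 17% in these data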;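 further: 0% = plate median of compound wells and 100% = probe without SIAE protein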
TCR CD3 inh = inhibitors of human TCR-CD3 interaction, primary screen, biochemical, fluorescence, TAMRA-labeled TCR probe; actives 0.37% (n = 360,000); inhibition, % at 9.4 µM; T-cell receptor (TCR); AID 651800, 2012; in the data active means inhibition above about 19%;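 further: recombinant mutant TCR 2C K166C tagged with TAMRA read by polarization; 0% = receptor in buffer alone and 100% = receptor with positive control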
DAGLB inhibitor = DAGLB lipase inhibitors, primary screen, biochemical, fluorescence, HTS; Diacylglycerol lipase-beta (Homo sapiens), Q8NCG7; HEK293T DAGLB membrane lysate, EnzChek fluorogenic substrate; inhibition, % at 5.17 µM; actives 0.059% (n = 340,000); AID 504411, 2011; in the data active means inhibition above about 34%;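 further: 0% = enzyme with vehicle and 100% = wells lacking enzyme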
ABHD4 inh = ABHD4 inhibitors, primary screen, biochemical, fluorescence polarization, mouse | (Lyso)-N-acylphosphatidylethanolamine lipase (Mus musculus), Q8VD66 | purified mABHD4, FP-Rh probe fluorescence polarization | inhibition, % at 8.92 µM | actives 0.54% (n = 370,000) | AID 720543, 2013;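 active means inhibition exceeding the mean over every tested compound plus 3 SD, cut at about 30% in these data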;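 further: 0% = plate median of compound wells and 100% = S159A mutant with DMSO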
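system = mouse ABHD4 enzyme, wild type | medium = HEPES pH 7.0, NaCl, Pluronic buffer | also added = FP-Rh probe | incubation = Enzyme–compound pre-incubation 45 min, then probe 60 min, both 25 °C | technique = fluorescence polarization, excitation 525 nm, emission 598 nm, BODIPY TMR filters | controls = S159A mutant high control, sample median low control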
mABHD4 conf = ABHD4 inhibitors, retest, confirmation, biochemical, fluorescence polarization, mouse; shares compounds with ABHD4 inh; purified mABHD4, FP-Rh probe fluorescence polarization; inhibition, % at 8.92 µM; actives 55% (n = 1,800); AID 720658, 2013;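 active means mean inhibition across replicates above the hit cutoff set in the primary screen, cut at about 30% in these data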;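 further: 0% = wild-type ABHD4 with DMSO and 100% = catalytically dead S159A mutant with DMSO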
* hit, by the source's call; . = no result given.

SMILES	HTRA1 inhibitor	SIAE inh	TCR CD3 inh	DAGLB inhibitor	ABHD4 inh	mABHD4 conf
COc1ccc2c(c1)N=C(c1[nH]c3ccccc3c1CCN1C(=O)c3ccccc3C1=O)[C@]2(O)CCN1C(=O)c2ccccc2C1=O	.	-8	.	.	-12	.
O=S(=O)(c1cccs1)N1CCCc2nc(-c3ccccc3)ccc21	.	1	-2	.	-7	.
COc1cc(OC)cc(C(=O)Nc2nc(CC(=O)NCc3ccc(F)cc3)cs2)c1	-45	0	-8	0	43*	35*
CCCC/C=C1/[C@@H](CC)N(Cc2ccc(OC)cc2OC)C2=N[C@H](c3ccccc3)CC(=O)N21	.	1	.	.	-9	.
CCCCOc1cc(NCc2ccccc2)c2ncn(C(C)C)c2c1	17	11	8	2	37*	91*
CCCS(=O)(=O)NC(=O)C1(C)CCCN(C(=O)CSc2ccccc2)C1 (configuration not stated)	.	-3	8	.	5	.
CC(=O)C1=C(C)NC2=C(C(=O)c3ccccc32)C1c1ccccc1 (configuration not stated)	12	9	2	17	41*	83*
Cc1cc(C)cc(N=Cc2ccc([N+](=O)[O-])s2)c1	17	0	-2	2	9	.
CCOC(=O)CN1C(=O)[C@]2(OCCC=C[C@H]2C)c2cc(OC)ccc21	.	7	1	.	10	.
Cn1cc(-c2cccc3[nH]cc(-c4ccccc4)c23)c2ccccc21	.	-1	.	.	7	.
CC1CCN(c2ccc(C(=O)O)cc2NS(=O)(=O)c2ccccc2)CC1	.	8	.	.	37*	39*
CCOC(=O)CSc1nc(Nc2ccc3c(c2)OCO3)c2ccccc2n1	-8	9	-1	-2	40*	32*
Cc1cccc(NC(=O)CSc2nnc(-c3ccco3)c(-c3ccco3)n2)c1	26	16	6	3	44*	44*
COCCCNC(=O)c1cc2cc(Br)ccc2oc1=O	-3	4	0	0	3	.
COC(=O)[C@@]12CCCCC=C1N(CCc1ccc(Cl)cc1)C(=O)[C@H]2CC(=O)NCc1ccc(C)o1	.	-5	.	.	4	.
COc1cc(C(=O)OCc2csc(CC(=O)Nc3ccccc3C)n2)ccc1OCC(C)C	-25	2	-6	-5	43*	14
Cc1nc(NC(=O)COc2ccccc2)sc1C(=O)Nc1ccccc1	-32	0	-3	1	49*	50*
CC(=O)Nc1ccc(S(=O)(=O)Nc2nc3ccccc3nc2Nc2ccc(N)cc2)cc1	15	1	-2	1	40*	23
CN1/C(=C\C(=O)Nc2ccc(F)cc2)C(C)(C)c2ccccc21	-16	-3	-4	-5	-1	.
Nc1cc2c(cc1Br)[nH]c(=O)c1ccccc12	28	-3	1	3	31*	31*
O=C1/C(=C\c2ccco2)SC(=S)N1C1CCS(=O)(=O)C1 (configuration not stated)	.	7	9	.	35*	-3
CC(C)CNC(=O)OCc1cn(Cc2cccc(F)c2F)nn1	.	7	.	.	2	.
CCN=c1scc(C)n1/N=C/c1cc(Br)c(O)c(OC)c1	21	12	-4	4	30*	33*
COC(=O)C1=C(C)N(Cc2cccc(C(F)(F)F)c2)C(=NCc2ccc(C(F)(F)F)cc2)NC1c1ccc(F)cc1 (configuration not stated)	.	-9	6	.	35*	44*
CCNC(=S)NNC(=O)c1ccccn1	7	-4	8	-1	54*	55*
SMILES	HTRA1 inhibitor	SIAE inh	TCR CD3 inh	DAGLB inhibitor	ABHD4 inh	mABHD4 conf
CS(=O)(=O)N(CC(=O)NCCSC1CCCCC1)c1ccccc1	-5	-6	6	1	-4	.
COc1ccc(C2CC3CN(C4CCCCC4)C(=O)C3N2C)cc1 (configuration not stated)	.	6	.	.	7	.
Cc1cc(O)cc(=O)n1-c1cccc(Br)c1	.	-6	-2	.	-4	.
CC/C(=N\Nc1ccnc2cc(Cl)ccc12)c1ccc(O)cc1	5	8	4	-2	0	.
Oc1cc2c(cc1O)C1c3ccc(O)c(O)c3OCC1(O)C2 (configuration not stated)	25	0	132*	-1	30*	23
Cc1cc2ccccn2c1C(=O)c1ccc(NN)c([N+](=O)[O-])c1	-1	8	-2	7	33*	17

High-throughput results (PubChem BioAssay)
